MrgX1 ag – activates human MrgX1 receptor signaling. MrgX1-HEK293 cells, Fluo-4 calcium fluorescence, agonist mode; hits give high values. B-score at 10 µM. 310,000 compounds, 0.44% hits;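 active = calcium response B-score plate-corrected fluorescence ratio at least 3 library SD, with starting fluorescence B-score inside 5 SD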
Target sequence (Q96LB2 whole entry, looked up): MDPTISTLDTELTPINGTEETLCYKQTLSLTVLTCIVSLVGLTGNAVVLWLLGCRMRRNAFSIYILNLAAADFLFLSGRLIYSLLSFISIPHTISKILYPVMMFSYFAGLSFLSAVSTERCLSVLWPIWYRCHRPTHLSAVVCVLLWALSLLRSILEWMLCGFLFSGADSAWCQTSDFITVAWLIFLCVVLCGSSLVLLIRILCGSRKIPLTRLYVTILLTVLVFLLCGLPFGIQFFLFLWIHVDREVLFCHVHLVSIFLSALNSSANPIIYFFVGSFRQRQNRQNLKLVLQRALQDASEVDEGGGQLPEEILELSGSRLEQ
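Material – MrgX1-expressing HEK293 cells · Input – 15,000 cells seeded per well · Dosing – compound as first of three additions · Times – overnight seeding, then 1 h dark dye loading · Measured by – kinetic Fluo-4 NW fluorescence of intracellular calcium · Read-out – B-scored fluorescence response ratio · Benchmarks – positive and negative control wells on each plate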
RGS4 inh – human RGS4 inhibition; 310,000 compounds, 0.45% hits; B-score at 10 µM; P49798; HEK293 M3R/RGS4 inducible, Fluo-4 calcium flux; hits give high values; triggered by carbachol at its EC20;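 active = B-score, a plate-corrected calcium signal, over three deviations above library mean, with baseline fluorescence within five deviations of library mean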;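 note: RGS4 expression induced by doxycycline in cells with stable M3 receptor; B-score is computed from the integrated fluorescence ratio over baseline after carbachol; higher B-score means a larger calcium signal and so more RGS4 inhibition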
Target sequence (P49798 whole entry, looked up): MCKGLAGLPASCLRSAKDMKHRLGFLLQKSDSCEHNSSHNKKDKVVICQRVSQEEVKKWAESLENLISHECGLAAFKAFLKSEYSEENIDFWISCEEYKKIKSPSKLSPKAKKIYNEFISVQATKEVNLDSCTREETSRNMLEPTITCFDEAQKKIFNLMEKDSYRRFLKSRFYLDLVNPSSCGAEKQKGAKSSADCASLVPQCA
RGS4 act – potentiators or activators of RGS4; B-score at 10 µM; 310,000 compounds, 0.92% hits; HEK293 M3R/inducible RGS4, carbachol calcium flux Fluo4; hits give low values;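 active = B-score of the integrated calcium signal more than 4 SD below the library mean, with starting fluorescence not abnormally high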;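 note: negative B-score means reduced calcium response which marks RGS4 activation or potentiation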
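Also added: carbachol at ECmax as muscarinic agonist stimulus; Assay system: HEK293 cells with stable M3R and inducible RGS4; Timing: overnight RGS4 induction, 30 min dye load 37 °C, 20 min compound RT; Measured by: Fluo4-AM (2 µM) calcium-flux fluorescence, kinetic read.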
MrgX1 PAM – allosterically activates human MrgX1 receptor signaling; Q96LB2; MrgX1-HEK293, Fluo-4 calcium flux, FDSS; hits give high values; B-score at 10 µM; 310,000 compounds, 0.63% hits; AID 588675;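 active = plate-corrected calcium response at least 3 library SD above typical, normal starting fluorescence, not activating the receptor alone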;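 note: compound read alongside a low EC10 to EC30 dose of BAM8-22 agonist; peak minus trough fluorescence over baseline measured at the second addition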
MrgX1 antag – antagonists of human MrgX1 receptor | 310,000 compounds, 1.3% hits | B-score at 10 µM | MRGX1-HEK293 calcium flux, Fluo-4, BAM8-22 antagonism; hits give low values | AID 588676;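 active = calcium-response B-score plate-corrected more than 3 library SD below zero, starting fluorescence within 5 deviations, no agonist response on first addition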;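 note: peak minus trough fluorescence over baseline after final BAM8-22 challenge near maximal dose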
* hit, by the source's call; i = inactive; . = no result shown. This is a sample that favours compounds with a hit; in the whole collection about 3.5% have one here.

SMILES	MrgX1 ag	RGS4 inh	RGS4 act	MrgX1 PAM	MrgX1 antag
CC[N+](C)(CC)CCOC(=O)C(O)(c1ccccc1)C1CCCCC1 (stereo unspecified)	i	i	i	i	i
CN(C)c1ccc(-c2sc(Nc3ccccc3)n[n+]2-c2ccc(F)cc2)cc1	47*	i	i	i	i
Cc1ccc(NC(=O)CC(O)(C(F)(F)F)C(F)(F)F)cc1	48*	i	i	i	i
CC(C)(C)NC(=O)c1oc2ccccc2c1COc1ccccc1	i	i	i	i	i
COc1ccc2[nH]c3c(c2c1)CCNC3c1ccc([N+](=O)[O-])o1 (stereo unspecified)	i	i	i	i	-5.6*
Cc1nn(Cc2ccccc2)c(C)c1/C=N/NC(=O)c1ccccc1O	i	i	i	i	i
CC1CCCC(C)N1/N=C/c1ccc(C#N)cc1 (stereo unspecified)	i	i	i	8.4*	i
CSc1ccccc1OCc1cc(C(=O)NCCN2CCCC(O)C2)no1 (stereo unspecified)	i	i	i	i	i
CCOC(=O)N1CCN(S(=O)(=O)c2cc(Br)cnc2N)CC1	i	i	-7.4*	i	i
COc1ccc2c(c1)CC1c3c(cc4c(c3-2)OCO4)CC[N+]1(C)[O-] (stereo unspecified)	i	i	i	i	i
CCOC(=O)CSc1nc(N)c(C#N)c(-c2cccs2)c1C#N	i	i	i	i	i
Cc1c2cnn(CC(=O)NCCN3CCOCC3)c(=O)c2c(C)n1Cc1ccc(F)cc1	i	i	i	i	-5.8*
O=c1c(/C=N/OCc2ccc(Cl)cc2Cl)c[nH]n1-c1cccc(Cl)n1	45*	i	i	i	i
Cc1cccc(C)c1OCC(=O)NNC(=S)NC(=O)C1CC1	63*	i	i	i	i
CC1=CN2C(=N)/C(=C/c3ccc(C)o3)C(=O)N=C2S1	i	i	i	15*	i
COC(C[C@H]1O[C@H]1[C@@H](O)[C@H](C)OCc1ccccc1)OC	.	i	i	.	.
COc1ccc(N=Cc2c(OC)ccc3ccccc23)cc1	i	i	i	i	i
Cc1c(C(=O)Nc2ccc(Cl)cc2)c2ccccn2c1C(=O)c1ccc([N+](=O)[O-])cc1	i	i	-8.2*	i	i
COc1ccc(CCC(=O)Nc2nnc(C)s2)cc1	i	i	i	i	i
CCOc1ccc(N2CC(C(=O)NCc3ccc4c(c3)OCO4)CC2=O)cc1 (stereo unspecified)	i	i	i	i	i
COc1ccc(S(=O)(=O)N2CCN(C(=O)Nc3ccccc3OC)CC2)cc1	i	i	i	i	i
Cc1c([N+](=O)[O-])cc(S(=O)(=O)Nc2ccc(-c3ccc(N4CCCC4)nn3)cc2)cc1[N+](=O)[O-]	i	i	i	i	i
Cc1ccc(NC(=O)Nc2cccc([N+](=O)[O-])c2)cc1F	i	i	i	i	-6.1*
Cn1cccc1/C=C1\SC(=Nc2ccccc2)NC1=O	i	i	i	i	i
CC1CCN(c2nc(CN3CCCCC3)nc3scc(-c4ccccc4)c23)CC1	i	i	-7.4*	i	i
SMILES	MrgX1 ag	RGS4 inh	RGS4 act	MrgX1 PAM	MrgX1 antag
C[C@@H]1CN(C2CCN(Cc3nc(C(c4ccccc4)c4ccccc4)no3)CC2)C[C@H](C)O1	i	i	i	i	i
CCCCNC(=S)N(C)/N=C/c1sc(N2CCCCC2)nc1-c1cccs1	i	i	i	i	-8.7*
CC(C)C(NC(=O)c1ccccc1NC(=O)c1ccccc1)C(=O)NCCCn1ccnc1 (stereo unspecified)	i	i	i	i	i
CCn1cnc2c([N+](=O)[O-])c(NS(=O)(=O)c3ccc(C)cc3)ccc21	i	i	i	i	i
O=C(O)C(NC(=O)C1CCCN1C(=O)OCc1ccccc1)c1ccccc1 (stereo unspecified)	i	i	i	i	i
COc1ccccc1-c1nnn(CC#N)n1	i	i	i	i	-7.5*
CCCCN(CCCC)c1nc2ccccc2nc1C(C#N)C(=O)NCCCOC (stereo unspecified)	i	i	-9.5*	i	i
Cc1ccc(Nc2nc(N)nc(CSC(=S)N3CCOCC3)n2)c(C)c1	i	i	i	i	i
COc1ccc(-n2c(-c3ccc(Cl)cc3)c[n+]3c2CCc2ccccc2-3)cc1	i	i	i	i	i
Cc1nc2cc(C(=O)O)ccc2n1-c1ccccc1	i	i	i	i	i
Cc1cccc(NC(=O)CSc2nc(N)cc(N)n2)c1	i	i	i	i	i
COc1cccc(/C=N/NC(=O)c2oc3nc(-c4ccccc4)cc(-c4ccco4)c3c2N)c1	i	i	i	i	-4.7*
CC(O)(C#CCN1CCCC1)c1ccccc1 (stereo unspecified)	i	i	i	i	i
COc1ccc(S(=O)(=O)/N=C2/NC(=O)/C(=C/c3ccco3)S2)cc1	i	i	i	7.5*	i
CSc1ccccc1OCc1cc(C(=O)N2CCC(Oc3cccnc3)CC2)no1	i	i	i	i	i
CSc1nnc(C)c(=O)n1COC(=O)c1ccc([N+](=O)[O-])cc1	i	i	i	12*	i
C/C(N)=C(/C#N)C(=O)CSc1nc2ccccc2n1CC(C)C	i	i	i	i	i
COc1ccc(CCNC(=O)CCc2nnc(Cc3ccc4c(c3)OCO4)o2)c(OC)c1	i	i	i	i	i
O=C(OCCN1CCOCC1)c1ccc2c(c1)OCCO2	i	i	i	i	i
Cc1cccc(-n2ncc3c(NC(C)C)ncnc32)c1	i	i	i	i	i
Cc1nn2c(NCc3ccccn3)c3c(nc2c1-c1ccccc1)CCC3	i	i	i	i	i
CCN(CC)CCNC(=O)c1ccc(NC(=O)Cc2cccc3ccccc23)cc1	i	i	-7.5*	i	i
CCOc1ccc2c(c1)/C(=C(\C(Cl)=C(Cl)Cl)[N+](=O)[O-])N2	i	i	i	i	i
CCNc1ccc(Br)cc(C(=O)/C=C/c2c(Cl)cccc2Cl)c1=O	i	i	i	i	-4.6*
O/N=C/c1nc2cc(Cl)ccc2o1	i	i	i	9.4*	i
COCCCNC(=O)c1cc2c(=O)n3cc(C)ccc3nc2nc1NCC1CCCO1 (stereo unspecified)	i	i	i	i	-7.6*
O=c1c2ccc(Cl)cc2nc(-c2ccc([N+](=O)[O-])cc2)n1O	54*	i	i	i	i
Nc1ccc(N)c(C(=O)O)c1	i	i	i	i	-5.6*

From PubChem BioAssay
